Active and inactive are the calls of the source. No cut-off for these calls is given here.
Test system: not listed separately
Assay: Immunomodulatory activity in whole blood assessed as inhibition of luminol-induced oxidative burst by chemiluminescence assay
Assay type: functional, tissue-based
Procedure, shortened: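 Whole blood diluted 1:200 in HBSS with Ca2+ and Mg2+, preincubated 30 min with compounds at 3.1-50 µg/mL. Then serum-opsonized zymosan (20 mg/mL as added) and luminol ([…] as added) were added, and the final volume brought to 0.2 mL with HBSS++. HBSS++ alone served as control. Luminol-enhanced chemiluminescence measured, giving IC50.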

Row | SMILES | IC50
1 | COc1ccc2c(=O)n3c(nc2c1)-c1[nH]c2ccccc2c1CC3 | 48.8 µM
2 | CC(C)Cc1ccc(C(C)C(=O)O)cc1 (stereo unspecified) [IBUPROFEN] | 54.3 µM
3 | COc1cc2nc3occc3c(OC)c2cc1OC [KOKUSAGININE] | 74.9 µM
4 | CC1(C)O[C@H]2CC(=O)OC[C@]23[C@H]2CC[C@@]4(C)[C@H](c5ccoc5)OC(=O)[C@H]5O[C@]54[C@]2(C)C(=O)C[C@@H]13 [LIMONIN] | 26.1 µM
5 | COc1ccc2c(=O)n3c(nc2c1)-c1[nH]c2cc4c(cc2c1CC3)OCO4 [ORISUAVEOLINE B] | 31.8 µM
6 | COc1c2cc3c(cc2nc2occc12)O[C@@H](C(C)(C)O)CO3 [QUINOSUAVEOLINE B] | 56.8 µM
7 | COc1ccc2c(OC)c3ccoc3nc2c1OC [SKIMMIANINE] | 51.3 µM
8 | COc1c2ccoc2nc2c(O)c3c(c(CC=C(C)C)c12)OCO3 [TECLEAVERDOORNINE] | 54.4 µM

Test system: Neutrophil
Assay: Immunomodulatory activity in polymorphoneutrophils assessed as inhibition of luminol-induced oxidative burst by chemiluminescence assay
Assay type: functional, cell-based
Procedure, shortened: (§1)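 Luminol-enhanced chemiluminescence on isolated neutrophils (1 × 10^7) in HBSS with Ca2+ and Mg2+. Cells preincubated 30 min with compounds at 3.1-50 µg/mL. Burst triggered with serum-opsonized zymosan (20 mg/mL as added), followed by luminol ([…] as added). Final volume adjusted to 0.2 mL with HBSS++, which also served as control. Read-out is IC50.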

Row | SMILES | IC50
9 | COc1ccc2c(=O)n3c(nc2c1)-c1[nH]c2ccccc2c1CC3 | 27.4 µM
10 | CC(C)Cc1ccc(C(C)C(=O)O)cc1 (stereo unspecified) [IBUPROFEN] | 12.1 µM
11 | COc1cc2nc3occc3c(OC)c2cc1OC [KOKUSAGININE] | 61.8 µM
12 | CC1(C)O[C@H]2CC(=O)OC[C@]23[C@H]2CC[C@@]4(C)[C@H](c5ccoc5)OC(=O)[C@H]5O[C@]54[C@]2(C)C(=O)C[C@@H]13 [LIMONIN] | 38.2 µM
13 | COc1ccc2c(=O)n3c(nc2c1)-c1[nH]c2cc4c(cc2c1CC3)OCO4 [ORISUAVEOLINE B] | 22.4 µM
14 | COc1c2cc3c(cc2nc2occc12)O[C@@H](C(C)(C)O)CO3 [QUINOSUAVEOLINE B] | 14.5 µM
15 | COc1ccc2c(OC)c3ccoc3nc2c1OC [SKIMMIANINE] | 35.5 µM
16 | COc1c2ccoc2nc2c(O)c3c(c(CC=C(C)C)c12)OCO3 [TECLEAVERDOORNINE] | 21.2 µM

Test system: Neutrophil
Assay: Immunomodulatory activity in polymorphoneutrophils assessed as inhibition of zymosan-activated oxidative burst by chemiluminescence assay
Assay type: functional, cell-based
Procedure, shortened: as §1

Row | SMILES | Activity
17 | COc1ccc2c(=O)n3c(nc2c1)-c1[nH]c2ccccc2c1CC3 | Dose-dependent effect
18 | COc1cc2nc3occc3c(OC)c2cc1OC [KOKUSAGININE] | Dose-dependent effect
19 | CC1(C)O[C@H]2CC(=O)OC[C@]23[C@H]2CC[C@@]4(C)[C@H](c5ccoc5)OC(=O)[C@H]5O[C@]54[C@]2(C)C(=O)C[C@@H]13 [LIMONIN] | Dose-dependent effect
20 | COc1ccc2c(=O)n3c(nc2c1)-c1[nH]c2cc4c(cc2c1CC3)OCO4 [ORISUAVEOLINE B] | Dose-dependent effect
21 | COc1c2cc3c(cc2nc2occc12)O[C@@H](C(C)(C)O)CO3 [QUINOSUAVEOLINE B] | Dose-dependent effect
22 | COc1ccc2c(OC)c3ccoc3nc2c1OC [SKIMMIANINE] | Dose-dependent effect
23 | COc1c2ccoc2nc2c(O)c3c(c(CC=C(C)C)c12)OCO3 [TECLEAVERDOORNINE] | Dose-dependent effect

Test system: Neutrophil
Assay: Immunomodulatory activity in polymorphoneutrophils assessed as inhibition of PMA-activated oxidative burst by chemiluminescence assay
Assay type: functional, cell-based

Row | SMILES | Activity
24 | COc1ccc2c(=O)n3c(nc2c1)-c1[nH]c2ccccc2c1CC3 | inactive
25 | COc1cc2nc3occc3c(OC)c2cc1OC [KOKUSAGININE] | inactive
26 | CC1(C)O[C@H]2CC(=O)OC[C@]23[C@H]2CC[C@@]4(C)[C@H](c5ccoc5)OC(=O)[C@H]5O[C@]54[C@]2(C)C(=O)C[C@@H]13 [LIMONIN] | inactive
27 | COc1ccc2c(=O)n3c(nc2c1)-c1[nH]c2cc4c(cc2c1CC3)OCO4 [ORISUAVEOLINE B] | inactive
28 | COc1c2cc3c(cc2nc2occc12)O[C@@H](C(C)(C)O)CO3 [QUINOSUAVEOLINE B] | inactive
29 | COc1ccc2c(OC)c3ccoc3nc2c1OC [SKIMMIANINE] | inactive
30 | COc1c2ccoc2nc2c(O)c3c(c(CC=C(C)C)c12)OCO3 [TECLEAVERDOORNINE] | inactive

Test system: A549
Assay: Cytotoxicity against human A549 cells by SRB assay
Assay type: functional, cell-based
Procedure, shortened: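 A549 lung adenocarcinoma cells, freshly trypsinized, seeded at 1 × 10^4 cells per well. Compounds added from a DMSO-diluted stock. Cultured 3 days, then attached cells stained with sulforhodamine B and dye solubilized in DMSO. Absorbance read at 550 nm. IC50 is the concentration reducing cell growth by 50%. Cisplatin served as positive control.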

Row | SMILES | IC50
31 | COc1ccc2c(=O)n3c(nc2c1)-c1[nH]c2ccccc2c1CC3 | > 10 µM
32 | COc1c2c(cc3nc4occc4c(OC)c13)OCO2 | 7.9 µM
33 | COc1c2ccoc2nc2c(OC)c3c(cc12)OCO3 [FLINDERSIAMINE] | 8.9 µM
34 | COc1c2cc3c(cc2nc2occc12)OCO3 [MACULINE] | 9.5 µM
35 | O=c1c2ccc(O)cc2nc2n1CCc1c-2[nH]c2ccccc12 [ORISUAVEOLINE A] | > 10 µM
36 | COc1ccc2c(OC)c3ccoc3nc2c1OC [SKIMMIANINE] | > 10 µM

— ChEMBL document CHEMBL1154127, “Oxidative burst inhibitory and cytotoxic indoloquinazoline and furoquinoline alkaloids from Oricia suaveolens” (J Nat Prod, 2008)
